Measured values: ChEMBL document CHEMBL1126902, “Synthesis, chemical reactivity, and antitumor evaluation of congeners of carmethizole hydrochloride, an experimental "acylated vinylogous carbinolamine" tumor inhibitor” (J Med Chem, 1993)

Assays:
[1] = Percent increase in life span of dying mice tested in vivo at 87 mg/kg against ip implanted LOX amelanotic melanoma in mice (60-day survivors); assay type: functional; details: Mus musculus, 1440 h, route intraperitoneal
Method in brief: (§1)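 Nude CD2F1 female mice were implanted ip with ascitic fluid containing ca. 1.7×10^6 LOX amelanotic melanoma cells. Drug was given ip on days 1, 5 and 9, starting 24 h after implantation, and dosed by exact body weight. Solutions or suspensions were made fresh daily in saline plus Tween 80. %ILS was calculated from the median day of death of dying mice versus controls, excluding 60-day survivors.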

P388 [2] = assay: Change in tumor cell population in ip implanted P388 Leukemia in mice after administration of compound at 87 mg/kg; assay type: functional, Mus musculus; details: route intraperitoneal
Method in brief: (§2)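 P388 leukemia: ascitic fluid with ca. 5.2×10^6 cells inoculated ip into Portage-CD₂F₁ female mice. Drug given ip on days 1-5, starting 24 h after inoculation, dosed by average body weight. Vehicle was saline plus Tween 80, as a solution or suspension. KE = net log change in viable tumor cells from start to end of treatment.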

[3] = Change in tumor cell population in ip implanted LOX amelanotic melanoma in mice after administration of compound at 174 mg/kg; assay type: functional, Mus musculus; details: route intraperitoneal
Method in brief: (§3)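 Female CD2F1 mice were implanted ip with ascitic fluid holding ca. 1.7×10^6 LOX cells. Dosing was ip on days 1, 5 and 9, starting 24 h after implantation, by exact body weight, as a solution or suspension in saline plus Tween 80, freshly prepared daily. KE is the net log change in viable tumor cells from start to end of treatment. Bracketed KE assumes Poisson survival, with 60-day survivors tumor-free.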

[4] = Percent increase in life span of dying mice tested in vivo at 174 mg/kg against ip implanted LOX amelanotic melanoma in mice (60-day survivors); assay type: functional; details: Mus musculus, 1440 h, route intraperitoneal
Method in brief: (§4)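 Female CD2F1 mice implanted ip with ascitic fluid carrying ca. 1.7×10^6 LOX amelanotic melanoma cells. Drug given ip on days 1, 5 and 9, starting 24 h after implant, dosed by exact body weight; solutions or suspensions made fresh daily. %ILS is from the median day of death of dying mice versus controls, excluding 60-day survivors.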

P388 [5] = assay: Change in tumor cell population in ip implanted P388 Leukemia in mice after administration of compound at 43.5 mg/kg; assay type: functional, Mus musculus; details: route intraperitoneal
Method in brief: (§5)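 Female Portage-CD2F1 mice were inoculated ip with ascitic fluid holding ca. 5.2×10^6 P388 cells. Dosing was ip on days 1-5, starting 24 h after inoculation, by average body weight, as a solution or suspension in saline plus Tween 80. KE is the net log change in viable tumor cell population from start to end of the treatment period.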

[6] = Percent increase in life span of dying mice tested in vivo at 43.5 mg/kg against ip implanted LOX amelanotic melanoma in mice (60-day survivors); assay type: functional; details: Mus musculus, 1440 h, route intraperitoneal; method in brief: as §4
P388 [7] = assay: Change in tumor cell population in ip implanted P388 Leukemia in mice after administration of compound at 21.8 mg/kg; assay type: functional, Mus musculus; details: route intraperitoneal; method in brief: as §5
P388 [8] = assay: Percent increase in life span of dying mice tested in vivo at 87 mg/kg against ip implanted P388 Leukemia in mice; assay type: functional; details: Mus musculus, route intraperitoneal
Method in brief: (§6)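 Portage-CD2F1 female mice were inoculated ip with ascitic fluid containing ca. 5.2×10^6 P388 leukemia cells. Drug was given ip daily on days 1-5, starting 24 h after inoculation, and dosed by average body weight. %ILS was calculated from the median day of death of dying mice versus controls.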

P388 [9] = assay: Percent increase in life span of dying mice tested in vivo at 21.8 mg/kg against ip implanted P388 Leukemia in mice; assay type: functional; details: Mus musculus, route intraperitoneal
Method in brief: (§7)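 Portage-CD2F1 female mice inoculated ip with ascitic fluid carrying ca. 5.2×10^6 P388 leukemia cells. Drug given ip daily on days 1-5, starting 24 h after inoculation, dosed by average body weight. %ILS is from the median day of death of dying mice versus controls.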

[10] = Change in tumor cell population in ip implanted LOX amelanotic melanoma in mice after administration of compound at 43.5 mg/kg; assay type: functional, Mus musculus; details: route intraperitoneal; method in brief: as §3
[11] = Percent increase in life span of dying mice tested in vivo at 21.75 mg/kg against ip implanted LOX amelanotic melanoma in mice (60-day survivors); assay type: functional; details: Mus musculus, 1440 h, route intraperitoneal; method in brief: as §4
[12] = Change in tumor cell population in ip implanted LOX amelanotic melanoma in mice after administration of compound at 87 mg/kg; assay type: functional, Mus musculus; details: route intraperitoneal; method in brief: as §3
[13] = Change in tumor cell population in ip implanted LOX amelanotic melanoma in mice after administration of compound at 21.75 mg/kg; assay type: functional, Mus musculus; details: route intraperitoneal; method in brief: as §3
P388 [14] = assay: Percent increase in life span of dying mice tested in vivo at 43.5 mg/kg against ip implanted P388 Leukemia in mice; assay type: functional; details: Mus musculus, route intraperitoneal; method in brief: as §7
P388 [15] = assay: Percent increase in life span of dying mice tested in vivo at 10.9 mg/kg against ip implanted P388 Leukemia in mice; assay type: functional; details: Mus musculus, route intraperitoneal; method in brief: as §7
P388 [16] = assay: Change in tumor cell population in ip implanted P388 Leukemia in mice after administration of compound at 10.9 mg/kg; assay type: functional, Mus musculus; details: route intraperitoneal; method in brief: as §5
P388 [17] = assay: Percent increase in life span of dying mice tested in vivo at 49.5 mg/kg against ip implanted P388 Leukemia in mice; assay type: functional; details: Mus musculus, route intraperitoneal; method in brief: as §7
P388 [18] = assay: Percent increase in life span of dying mice tested in vivo at 99 mg/kg against ip implanted P388 Leukemia in mice; assay type: functional; details: Mus musculus, route intraperitoneal; method in brief: as §6
[19] = Percent increase in life span of dying mice tested in vivo at 198 mg/kg against ip implanted LOX amelanotic melanoma in mice (60-day survivors); assay type: functional; details: Mus musculus, 1440 h, route intraperitoneal; method in brief: as §4
P388 [20] = assay: Percent increase in life span of dying mice tested in vivo at 24.8 mg/kg against ip implanted P388 Leukemia in mice; assay type: functional; details: Mus musculus, route intraperitoneal; method in brief: as §7
[21] = Percent increase in life span of dying mice tested in vivo at 99 mg/kg against ip implanted LOX amelanotic melanoma in mice (60-day survivors); assay type: functional; details: Mus musculus, 1440 h, route intraperitoneal; method in brief: as §1
[22] = Percent increase in life span of dying mice tested in vivo at 24.75 mg/kg against ip implanted LOX amelanotic melanoma in mice (60-day survivors); assay type: functional; details: Mus musculus, 1440 h, route intraperitoneal; method in brief: as §4
P388 [23] = assay: Change in tumor cell population in ip implanted P388 Leukemia in mice after administration of compound at 49.5 mg/kg; assay type: functional, Mus musculus; details: route intraperitoneal; method in brief: as §2
P388 [24] = assay: Change in tumor cell population in ip implanted P388 Leukemia in mice after administration of compound at 99 mg/kg; assay type: functional, Mus musculus; details: route intraperitoneal; method in brief: as §2
P388 [25] = assay: Change in tumor cell population in ip implanted P388 Leukemia in mice after administration of compound at 12.4 mg/kg; assay type: functional, Mus musculus; details: route intraperitoneal; method in brief: as §5
P388 [26] = assay: Percent increase in life span of dying mice tested in vivo at 12.4 mg/kg against ip implanted P388 Leukemia in mice; assay type: functional; details: Mus musculus, route intraperitoneal; method in brief: as §7
[27] = Percent increase in life span of dying mice tested in vivo at 49.5 mg/kg against ip implanted LOX amelanotic melanoma in mice (60-day survivors); assay type: functional; details: Mus musculus, 1440 h, route intraperitoneal; method in brief: as §4
[28] = Change in tumor cell population in ip implanted LOX amelanotic melanoma in mice after administration of compound at 198 mg/kg; assay type: functional, Mus musculus; details: route intraperitoneal; method in brief: as §3
[29] = Change in tumor cell population in ip implanted LOX amelanotic melanoma in mice after administration of compound at 24.75 mg/kg; assay type: functional, Mus musculus; details: route intraperitoneal; method in brief: as §3
P388 [30] = assay: Change in tumor cell population in ip implanted P388 Leukemia in mice after administration of compound at 24.8 mg/kg; assay type: functional, Mus musculus; details: route intraperitoneal; method in brief: as §5
[31] = Change in tumor cell population in ip implanted LOX amelanotic melanoma in mice after administration of compound at 49.5 mg/kg; assay type: functional, Mus musculus; details: route intraperitoneal; method in brief: as §3
[32] = Change in tumor cell population in ip implanted LOX amelanotic melanoma in mice after administration of compound at 99 mg/kg; assay type: functional, Mus musculus; details: route intraperitoneal; method in brief: as §3
[33] = Percent increase in life span of dying mice tested in vivo at 53 mg/kg against ip implanted LOX amelanotic melanoma in mice (60-day survivors); assay type: functional; details: Mus musculus, 1440 h, route intraperitoneal; method in brief: as §4
[34] = Percent increase in life span of dying mice tested in vivo at 106 mg/kg against ip implanted LOX amelanotic melanoma in mice (60-day survivors); assay type: functional; details: Mus musculus, 1440 h, route intraperitoneal; method in brief: as §4
[35] = Change in tumor cell population in ip implanted LOX amelanotic melanoma in mice after administration of compound at 26.5 mg/kg; assay type: functional, Mus musculus; details: route intraperitoneal; method in brief: as §3
[36] = Percent increase in life span of dying mice tested in vivo at 212 mg/kg against ip implanted LOX amelanotic melanoma in mice (60-day survivors); assay type: functional; details: Mus musculus, 1440 h, route intraperitoneal; method in brief: as §4
[37] = Change in tumor cell population in ip implanted LOX amelanotic melanoma in mice after administration of compound at 53 mg/kg; assay type: functional, Mus musculus; details: route intraperitoneal; method in brief: as §3
[38] = Change in tumor cell population in ip implanted LOX amelanotic melanoma in mice after administration of compound at 212 mg/kg; assay type: functional, Mus musculus; details: route intraperitoneal; method in brief: as §3
[39] = Percent increase in life span of dying mice tested in vivo at 26.5 mg/kg against ip implanted LOX amelanotic melanoma in mice (60-day survivors); assay type: functional; details: Mus musculus, 1440 h, route intraperitoneal; method in brief: as §4
[40] = Change in tumor cell population in ip implanted LOX amelanotic melanoma in mice after administration of compound at 106 mg/kg; assay type: functional, Mus musculus; details: route intraperitoneal; method in brief: as §3

Structure (SMILES): CCSc1nc(COC(=O)NC)c(COC(=O)NC)n1C
- ILS at 87 mg/kg [1]: 85%
- KE (P388 [2]): -4.3
- KE [3]: -2.5
- ILS at 174 mg/kg [4]: 95%
- KE (P388 [5]): -1.9
- ILS at 43.5 mg/kg [6]: 52%
- KE (P388 [7]): -1.3
- ILS at 87 mg/kg (P388 [8]): 99%
- ILS at 21.8 mg/kg (P388 [9]): 56%
- KE [10]: -0.5
- ILS at 21.75 mg/kg [11]: 44%
- KE [12]: -2.1
- KE [13]: -0.2
- ILS at 43.5 mg/kg (P388 [14]): 64%
- ILS at 10.9 mg/kg (P388 [15]): 47%
- KE (P388 [16]): -0.6

Structure (SMILES): CCC[S+]([O-])c1nc(COC(=O)NC)c(COC(=O)NC)n1C (stereo not given)
- ILS at 49.5 mg/kg (P388 [17]): 27%
- ILS at 99 mg/kg (P388 [18]): 27%
- ILS at 198 mg/kg [19]: 21%
- ILS at 24.8 mg/kg (P388 [20]): 25%
- ILS at 99 mg/kg [21]: 1%
- ILS at 24.75 mg/kg [22]: -2%
- KE (P388 [23]): 0.9
- KE (P388 [24]): 0.9
- KE (P388 [25]): 1.4
- ILS at 12.4 mg/kg (P388 [26]): 10%
- ILS at 49.5 mg/kg [27]: 15%
- KE [28]: 0.8
- KE [29]: 1.7
- KE (P388 [30]): 1
- KE [31]: 1
- KE [32]: 1.6

Structure (SMILES): CNC(=O)OCc1nc(SC2CCCCO2)n(C)c1COC(=O)NC (stereo not given)
- ILS at 53 mg/kg [33]: 15%
- ILS at 106 mg/kg [34]: 15%
- KE [35]: 1.2
- ILS at 212 mg/kg [36]: 8%
- KE [37]: 1
- KE [38]: 1.3
- ILS at 26.5 mg/kg [39]: 11%
- KE [40]: 1
